Tests used:
[1] = tested on: intercellular junctions of Caco-2 cell monolayers; test: Inhibition of intercellular junction resealing; format: cell-based; conditions: for Inhibition of resealing of intercellular junctions (TEER time course): 0.5 mM peptide, AP-BL sides, conditioned Caco-2 monolayers; for Inhibition of resealing (% TEER difference between 8- and 2-h time points) compared to blank: AP-BL sides of Caco-2 monolayers (Fig. 5); for Activity in the resealing assay compared to either ADT6 or HAV6: conjugates with aminocaproic acid (cap) linker
Outline: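 Caco-2 cells were grown on 3 µm-pore Transwell inserts (50,000 cells/insert) and used on days 15–20. Initial TEER was taken after 1 h at 37 °C in HBSS pH 7.4 (10 mM Hepes, 1% glucose, 2.0 mM CaCl2). Cells were conditioned 2 h in calcium-free medium. Peptide (0.5 or 1.0 mM) in Ca-HBSS was added AP, BL or AP-BL, with blank and unrelated-peptide controls. TEER was read hourly, minus 90 Ω × cm2 background, in triplicate. Inhibition was the TEER change from 2 to 8 h.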

[2] = tested on: MDCK cell monolayers; conditions: shown previously; cited from earlier work
[3] = tested on: E-cadherin-mediated adhesion of Caco-2 cells; test: Homotypic adhesion of Caco-2 single cells to attached cells; format: cell-based; conditions: 250 µM peptide
Outline: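 Single Caco-2 cells were released by Ca2+/Mg2+-free EBSS (1 h, 37 °C) and labelled with BCECF-AM. They were added at 5 × 10^4 cells/well to Caco-2 monolayers pretreated 2 h at 37 °C in Ca2+-free EBSS (1 mM Mg2+, 0.1% BSA). Co-incubation with peptide was 2 h at 37 °C. Positive control was anti-E-cadherin antibody DECMA-1 at 1:100. Unbound cells were removed and attached cells lysed; fluorescence was read at ex 485/em 530 nm.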

[4] = tested on: blood brain barrier; test: In situ rat brain perfusion, [3H; format: in vivo; conditions: 1.0 mM HAV6 first, then daunomycin with 500 µM verapamil; p < 0.001 (Fig. 3 E)
[5] = tested on: EC5 domain of E-cadherin; conditions: cited from earlier work
[6] = tested on: blood brain barrier; test: In situ rat brain perfusion, 14C-mannitol permeation; format: in vivo; conditions: for Enhancement of 14C-mannitol permeation through the BBB compared to vehicle: 1.0 mM test substance pre-perfused 4 min at 10 ml/min, triplicate
Outline: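 Perfusion was 4 min with vehicle (0.5% Tween in sterile saline) or 1.0 or 0.5 mM peptide, then immediately 4 min with 14C-mannitol (10 µCi). Brain radioactivity was measured in triplicate, reported as mean ± SD, and compared with vehicle (p < 0.05).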

[7] = tested on: Caco-2 cell monolayers; test: Peptide stability on Caco-2 cell monolayers; format: in vitro ADME
[8] = tested on: E-cadherin-mediated adhesion of Caco-2 cells; conditions: shown previously; cited from earlier work

Question: Which results are given for Ac-QGADTPPVGV-NH2 [ADT10]?
Answer: Inhibition of resealing of intercellular junctions (TEER time course) [1]: still active; Inhibition of resealing (% TEER difference between 8- and 2-h time points) compared to blank ([1]; 1.0 mM peptide): significantly suppress the resealing; Enhancement of 14C-mannitol permeation through MDCK cell monolayers [2]: enhance ^14C-mannitol through MDCK cell monolayers

Question: With “Ac-SSVAHS-NH2 [HAVrev, reference compound]” as the substance, how does the “Inhibition of resealing (% TEER difference between 8- and 2-h time points) compared to blank” value ([1]; 1.0 mM peptide) read?
Answer: could not suppress the resealing

Question: Which “Potency in blocking homotypic cell-cell adhesion relative to BLG1 and BLG4” value [3] does the source give for Ac-QDPELPDKNM-NH2 [BLG2] here?
Answer: more potent

Question: Which results are given for Ac-SHAVSS-NH2 [HAV6]?
Answer: Amount of daunomycin in the brain compared to vehicle-treated BBB [4]: tremendous increase; Binding to the expressed EC5 domain by NMR spectroscopy [5]: bind the expressed EC5 domain; Amount of mannitol delivered to the brain: lowering when HAV6 was lowered from 1.0 mM to 0.5 mM ([6]; 0.5 mM versus 1.0 mM HAV6): 40%; Enhancement of 14C-mannitol permeation through the BBB compared to vehicle [6]: significantly enhanced; Metabolic stability on Caco-2 cell monolayer ([7]; 96-h incubation on Caco-2 cell monolayer): metabolically stable

Question: For Ac-NDDGGQFVVT-NH2 [BLG3], which “Inhibition of resealing (% TEER difference between 8- and 2-h time points) compared to blank” value ([1]; 1.0 mM peptide) is on record?
Answer: could not inhibit the resealing

Question: For EATDSG [LABL6, reference compound], which “Enhancement of 14C-mannitol permeation through the BBB compared to vehicle” value [6] is on record?
Answer: did not enhance

Question: With Ac-DTPPV-cap-SHAVSS-NH2 as the substance, how does the “Activity in the resealing assay compared to either ADT6 or HAV6” value [1] read?
Answer: did not show any improved activity

Question: What does the source list for Ac-TYRIWRDTAN-NH2 [BLG4]?
Answer: Rank of inhibitory activity in the resealing assay among BLG peptides ([1]; 1.0 mM peptide, AP-BL sides (Fig. 5)): best inhibitory activity; Inhibition of resealing (% TEER difference between 8- and 2-h time points) compared to blank ([1]; 1.0 mM peptide): significantly suppress the resealing; Binding to the expressed EC5 domain by NMR spectroscopy [5]: bind the expressed EC5 domain

Question: Which “Activity in the resealing assay compared to either ADT6 or HAV6” value [1] does the source give for Ac-SHAVSS-cap-ADTPPV-NH2 here?
Answer: did not show any improved activity

Question: For “Ac-HSVSAS-NH2 [HAVscr, reference compound]”, which “Inhibition of resealing (% TEER difference between 8- and 2-h time points) compared to blank” value ([1]; 1.0 mM peptide) is on record?
Answer: could not suppress the resealing

Question: With Ac-ADTPPV-NH2 [ADT6] as the substance, how does the “Enhancement of 14C-mannitol permeation through MDCK cell monolayers” value [2] read?
Answer: enhance ^14C-mannitol through MDCK cell monolayers

Question: For Ac-LFSHAVSSNG-NH2 [HAV10], which “Inhibition of resealing of intercellular junctions (TEER time course)” value [1] is on record?
Answer: not at 0.5 mM

Question: What about the “Inhibition of homotypic Caco-2 cell adhesion” value [8] of the same substance?
Answer: inhibit the homotypic Caco-2 cell adhesion

Question: And the Peptide concentration remaining ([7]; 100 µM peptide, apical side of Caco-2 cell monolayers, 8 h incubation)?
Answer: 80%

Question: And the “Enhancement of 14C-mannitol permeation through MDCK cell monolayers” value [2]?
Answer: enhance ^14C-mannitol through MDCK cell monolayers
